Source: ChEMBL document CHEMBL1147085, “Metabolism and pharmacokinetics of a novel Src kinase inhibitor TG100435 ([7-(2,6-dichloro-phenyl)-5-methyl-benzo[1,2,4]triazin-3-yl]-[4-(2-pyrrolidin-1-yl-ethoxy)-phenyl]-amine) and its active N-oxide metabolite TG100855 …” (Drug Metab Dispos, 2007)

Tests used:
Rattus norvegicus [1] = experiment: AUC (0 to infinity) in Sprague-Dawley rat assessed as AUC of ([7-(2,6-Dichloro-phenyl)-5-methyl-benzo[1,2,4]triazin-3-yl]-[4-(2-pyrrolidin-1-yl-ethoxy)-phenyl]-amine) at 5 mg/kg, iv; format: ADME, organism-based, Plasma; set-up: time infinity, dose 5 mg/kg, route intravenous; settings: in vivo
Rattus norvegicus [2] = experiment: AUC (0 to infinity) in Sprague-Dawley rat assessed as AUC of ([7-(2,6-Dichloro-phenyl)-5-methyl-benzo[1,2,4]triazin-3-yl]-[4-(2-pyrrolidin-1-yl-ethoxy)-phenyl]-amine) at 5 mg/kg, ip; format: ADME, organism-based, Plasma; set-up: time infinity, dose 5 mg/kg, route intraperitoneal; settings: in vivo
[3] = Cmax in BALB/c mouse at 25 mg/kg, po; format: ADME, organism-based; set-up: dose 25 mg/kg, route oral; settings: in vivo
Procedure, shortened: (§1)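 Male BALB/c mice (~25 g); fasted overnight for single p.o. dosing, not fasted for i.v. or i.p. dosing. Composite blood sampling, n=3 per time point: 5, 15, 30 min, 1, 3, 6, 24, 48 hr after i.v. dose; 0.5, 1, 3, 5, 8, 24, 30, 48 hr after p.o. or i.p. dose. Heparinized plasma, both parent and N-oxide measured by LC/MS/MS (MRM 494.2/98.1 and 510.2/98.1); non-compartmental analysis, AUC by linear trapezoidal rule.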

[4] = Cmax in Sprague-Dawley rat at 25 mg/kg, po; format: ADME, organism-based; set-up: dose 25 mg/kg, route oral; settings: in vivo
Mus musculus [5] = experiment: Maximal plasma concentration of TG100435 in BALB/C mice after 25 mg/kg oral dose of TG100855; format: ADME, organism-based; set-up: dose 25 mg/kg, route oral; settings: in vivo; procedure, shortened: as §1
[6] = target: Tyrosine-protein kinase Lyn (Homo sapiens, UniProt P07948); experiment: Inhibition of Lyn by luminescence based kinase assay
[7] = AUC (0 to infinity) in BALB/c mouse at 40 mg/kg, po; format: ADME, organism-based; set-up: time infinity, dose 40 mg/kg, route oral; settings: plasma; procedure, shortened: as §1
[8] = AUC (0 to infinity) in Sprague-Dawley rat at 30 mg/kg, po; format: ADME, organism-based; set-up: time infinity, dose 30 mg/kg, route oral; settings: plasma
[9] = Tmax in BALB/c mouse at 25 mg/kg, po; format: ADME, organism-based; set-up: dose 25 mg/kg, route oral; settings: in vivo
[10] = Tmax in Sprague-Dawley rat at 25 mg/kg, po; format: ADME, organism-based; set-up: dose 25 mg/kg, route oral; settings: in vivo
[11] = AUC (0 to infinity) in BALB/c mouse at 25 mg/kg, po; format: ADME, organism-based; set-up: time infinity, dose 25 mg/kg, route oral; settings: plasma; procedure, shortened: as §1
[12] = AUC (0 to infinity) in Sprague-Dawley rat at 25 mg/kg, po; format: ADME, organism-based; set-up: time infinity, dose 25 mg/kg, route oral; settings: plasma
[13] = AUC (0 to last) in BALB/c mouse at 25 mg/kg, po; format: ADME, organism-based; set-up: time 0 - last, dose 25 mg/kg, route oral; settings: plasma; procedure, shortened: as §1
[14] = AUC (0 to last) in Sprague-Dawley rat at 25 mg/kg, po; format: ADME, organism-based; set-up: time 0 - last, dose 25 mg/kg, route oral; settings: plasma
[15] = Bioavailability in BALB/c mouse at 25 mg/kg, po; format: ADME, organism-based; settings: in vivo
[16] = Bioavailability in Sprague-Dawley rat at 25 mg/kg, po; format: ADME, organism-based; settings: in vivo
Mus musculus [17] = experiment: Tmax in BALB/c mouse assessed as Tmax of ([7-(2,6-Dichloro-phenyl)-5-methyl-benzo[1,2,4]triazin-3-yl]-[4-(2-pyrrolidin-1-yl-ethoxy)-phenyl]-amine) at 25 mg/kg, po; settings: in vivo
Rattus norvegicus [18] = experiment: Tmax in Sprague-Dawley rat assessed as Tmax of ([7-(2,6-Dichloro-phenyl)-5-methyl-benzo[1,2,4]triazin-3-yl]-[4-(2-pyrrolidin-1-yl-ethoxy)-phenyl]-amine) at 25 mg/kg, po; settings: in vivo
Mus musculus [19] = experiment: AUC (0 to last) in BALB/c mouse assessed as AUC of ([7-(2,6-Dichloro-phenyl)-5-methyl-benzo[1,2,4]triazin-3-yl]-[4-(2-pyrrolidin-1-yl-ethoxy)-phenyl]-amine) at 25 mg/kg, po; settings: in vivo
Mus musculus [20] = experiment: AUC (0 to infinity) in BALB/c mouse assessed as AUC of ([7-(2,6-Dichloro-phenyl)-5-methyl-benzo[1,2,4]triazin-3-yl]-[4-(2-pyrrolidin-1-yl-ethoxy)-phenyl]-amine) at 25 mg/kg, po; settings: in vivo
Rattus norvegicus [21] = experiment: AUC (0 to last) in Sprague-Dawley rat assessed as AUC of ([7-(2,6-Dichloro-phenyl)-5-methyl-benzo[1,2,4]triazin-3-yl]-[4-(2-pyrrolidin-1-yl-ethoxy)-phenyl]-amine) at 25 mg/kg, po; settings: in vivo
Rattus norvegicus [22] = experiment: AUC (0 to infinity) in Sprague-Dawley rat assessed as AUC of ([7-(2,6-Dichloro-phenyl)-5-methyl-benzo[1,2,4]triazin-3-yl]-[4-(2-pyrrolidin-1-yl-ethoxy)-phenyl]-amine) at 25 mg/kg, po; settings: in vivo
Mus musculus [23] = experiment: Bioavailability in BALB/c mouse assessed as bioavailability of ([7-(2,6-Dichloro-phenyl)-5-methyl-benzo[1,2,4]triazin-3-yl]-[4-(2-pyrrolidin-1-yl-ethoxy)-phenyl]-amine) at 25 mg/kg, po; settings: in vivo
Rattus norvegicus [24] = experiment: Bioavailability in Sprague-Dawley rat assessed as bioavailability of ([7-(2,6-Dichloro-phenyl)-5-methyl-benzo[1,2,4]triazin-3-yl]-[4-(2-pyrrolidin-1-yl-ethoxy)-phenyl]-amine) at 25 mg/kg, po; settings: in vivo

Sequence of Tyrosine-protein kinase Lyn (P07948 whole entry): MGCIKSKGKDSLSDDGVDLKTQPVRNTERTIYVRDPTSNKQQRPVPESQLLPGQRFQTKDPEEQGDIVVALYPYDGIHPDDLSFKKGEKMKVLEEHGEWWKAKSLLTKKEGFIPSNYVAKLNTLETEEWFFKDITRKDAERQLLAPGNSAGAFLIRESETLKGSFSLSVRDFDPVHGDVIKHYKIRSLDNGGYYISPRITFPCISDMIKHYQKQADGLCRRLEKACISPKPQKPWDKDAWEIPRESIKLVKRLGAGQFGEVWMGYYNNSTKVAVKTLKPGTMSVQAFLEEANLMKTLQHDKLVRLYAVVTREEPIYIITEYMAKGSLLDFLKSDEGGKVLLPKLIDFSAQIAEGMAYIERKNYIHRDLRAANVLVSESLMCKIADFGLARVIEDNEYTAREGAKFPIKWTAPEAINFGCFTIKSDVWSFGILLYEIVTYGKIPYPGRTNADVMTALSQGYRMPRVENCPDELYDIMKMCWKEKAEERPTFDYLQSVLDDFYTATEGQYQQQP

## Cc1cc(-c2c(Cl)cccc2Cl)cc2nnc(Nc3ccc(OCC[N+]4([O-])CCCC4)cc3)nc12
Rattus norvegicus [1]
  AUC: 539 ng·h/mL
Rattus norvegicus [2]
  AUC: 498 ng·h/mL
[3]
  Cmax: 171 ng/mL
[4]
  Cmax: 160 ng/mL
Mus musculus [5]
  Cmax: 113 ng/mL
[6]
  Ki: 4.19 nM
[7]
  AUC(0-inf): 13400 ng·h/mL
[8]
  AUC(0-inf): 9310 ng·h/mL
[9]
  Tmax: 1 h
[10]
  Tmax: 3.5 h
[11]
  AUC(0-inf): 939 ng·h/mL
[12]
  AUC(0-inf): 470 ng·h/mL
[13]
  AUC(0-t): 912 ng·h/mL
[14]
  AUC(0-t): 467 ng·h/mL
[15]
  bioavailability: 3.5%
[16]
  bioavailability: 1.6%
Mus musculus [17]
  Tmax: 7 h
Rattus norvegicus [18]
  Tmax: 4 h
Mus musculus [19]
  AUC: 1740 ng·h/mL
Mus musculus [20]
  AUC: 1760 ng·h/mL
Rattus norvegicus [21]
  AUC: 881 ng·h/mL
Rattus norvegicus [22]
  AUC: 906 ng·h/mL
Mus musculus [23]
  F: 6.8%
Rattus norvegicus [24]
  F: 3.1%
